Compound activity (PubChem)
GPR7 antagonist: GPR7 receptor antagonists, primary screen, cell-based, fluorescence, single concentration; Neuropeptides B/W receptor type 1 (Homo sapiens), P48145; GPR7-expressing cells, fluorescence antagonist assay; inhibition, % at 4.4 µM; 1.1% of 290,000 active; in the data active = inhibition above about 16%, passing the limit was not always enough;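 also: cells stimulated with the agonist NPW; 0% = agonist with vehicle and 100% = vehicle without agonist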
Target sequence (P48145 whole entry, looked up): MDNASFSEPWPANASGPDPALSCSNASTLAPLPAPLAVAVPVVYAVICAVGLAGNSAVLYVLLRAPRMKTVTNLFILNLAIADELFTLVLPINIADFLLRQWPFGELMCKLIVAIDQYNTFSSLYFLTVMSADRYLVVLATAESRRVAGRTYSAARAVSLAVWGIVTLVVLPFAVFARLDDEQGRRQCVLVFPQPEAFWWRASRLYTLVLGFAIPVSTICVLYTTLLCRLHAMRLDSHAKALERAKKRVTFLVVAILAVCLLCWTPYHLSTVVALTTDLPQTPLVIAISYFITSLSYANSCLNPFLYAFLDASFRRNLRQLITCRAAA
OX1R antag-1: OX1R (HCRTR1) antagonists, primary screen, fluorescence, CHO/OX1R cells, Fluo-8 calcium, orexin A; Orexin/Hypocretin receptor type 1 (Homo sapiens), O43613; Fluo-8 calcium fluorescence; inhibition, % at 5 µM; 0.43% of 330,000 active; AID 434989, 2010;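 active = inhibition above its plate's threshold, mean inhibition of all tested compounds on the plate plus 3 SD, cut at about 37% in these data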;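 also: 0% = orexin A challenge wells and 100% = SB-334867-A antagonist wells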
TAAR1 antag: human TAAR1 antagonists, primary screen, Fluo-8 calcium fluorescence, CHO RD-HGA16 cells; inhibition, % at 3 µM; 1.5% of 360,000 active; antagonist; Trace amine-associated receptor 1 (Homo sapiens), Q96RJ0;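 active = inhibition above a per-plate cutoff, the mean inhibition of test compounds on that plate plus 3 SD, cut at about 49% in these data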;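 also: 0% = DMSO plus EC80 beta-PEA response and 100% = DMSO alone without agonist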
Target sequence (Q96RJ0 whole entry, looked up): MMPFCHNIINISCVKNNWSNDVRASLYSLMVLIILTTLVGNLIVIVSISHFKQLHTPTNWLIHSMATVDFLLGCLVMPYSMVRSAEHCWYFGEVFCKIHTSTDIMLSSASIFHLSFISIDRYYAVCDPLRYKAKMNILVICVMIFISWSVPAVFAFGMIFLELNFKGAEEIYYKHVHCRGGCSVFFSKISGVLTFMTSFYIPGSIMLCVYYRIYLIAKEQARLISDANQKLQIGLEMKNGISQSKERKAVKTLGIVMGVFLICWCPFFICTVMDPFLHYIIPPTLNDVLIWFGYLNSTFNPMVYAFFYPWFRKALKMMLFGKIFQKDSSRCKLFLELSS
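Assay system: RD-HGA16 CHO cells with stable hTAAR1 and Gα16 / Reagent: EC80 β-phenethylamine stimulus / Doses: 3 µM, single point / Timing: dye loading 75 min at 37 °C, then 30 min room temperature / Measured by: Fluo-8 intracellular calcium dye fluorescence, real-time kinetic reads / Controls: vehicle wells and EC80 agonist wells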
CHO parental Ca: ATP-evoked calcium signal inhibitors, parental CHO, primary screen, counter-screen for OX1R antagonist project, cell-based, fluorescence, Fluo-8 calcium dye | parental CHO-K1, ATP-induced calcium, Fluo-8 fluorescence | inhibition, % at 5.6 µM | 0.63% of 330,000 active | AID 463079, 2010;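 active = inhibition above that plate's mean sample inhibition plus 3 SD, cut at about 26% in these data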;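 also: 0% = ATP-challenged DMSO wells and 100% = DMSO wells without ATP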
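Test system: untransfected parental CHO cell line; also added: ATP stimulus; dosing: 5.6 µM, single dose; signal: calcium-sensitive Fluo-8 fluorescence; measure: percent inhibition of ATP-evoked calcium rise, normalized to controls; benchmarks: low control ATP plus DMSO, high control DMSO only; replication: one well per compound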
OX1R antag-2: antagonists of human orexin 1 receptor (OX1R); inhibition, % at 6.6 µM; 1.8% of 330,000 active; OX1R-expressing cells, FRET antagonist read-out; Orexin/Hypocretin receptor type 1 (Homo sapiens), O43613; in the data active = inhibition mostly above about 38%, no sharp cut-off; inactive = mostly below about 40%;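 also: 0% = agonist challenge alone and 100% = reference antagonist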
TAAR1 ag: human TAAR1 agonists, primary screen, Fluo-8 calcium fluorescence, CHO RD-HGA16 cells; Trace amine-associated receptor 1 (Homo sapiens), Q96RJ0; vehicle wells 0%, saturating PEA agonist 100%; activation, % at 3 µM; 0.99% of 360,000 active;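 active = activation above the mean activation of all test compounds in the run plus 3 SD, cut at about 38% in these data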
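Test system: RD-HGA16 (CHO) cells co-expressing Gα16 and hTAAR1 / Benchmarks: DMSO vehicle as 0%, PEA at EC100 as 100% / Repeats: no replicates (n 1) / Measure: % activation from peak over basal fluorescence ratio, DMSO-to-PEA scaled / Timing: 17-24 h plating, Fluo-8 75 min 37 °C, 30 min RT / Technique: kinetic Fluo-8 calcium fluorescence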
The depositor's hits bear a star; · = no result shown. Shown are actives, neighbours in structure and some others; about 4.6% of the full set was active somewhere.

SMILES	GPR7 antagonist	OX1R antag-1	TAAR1 antag	CHO parental Ca	OX1R antag-2	TAAR1 ag
CCN1/C(=C/c2ccc3cc(C)ccc3[n+]2CC)Sc2ccc3sccc3c21	·	29	·	48*	27	·
O=C(O)CCc1ccc(S(=O)(=O)NCCc2ccccc2)cc1	-3	-11	24	1	4	37*
COc1ccccc1CNC(=O)Nc1nc(C(N)Cc2ccc(Cl)cc2)cs1 (centres undefined)	·	·	51*	·	·	45*
CCOC(=O)C1=CC[C@@H](c2ccccc2)N(S(=O)(=O)c2ccc(C)cc2)[C@@H]1C#N	·	·	29	·	·	3
CCCSc1nc(C)cc(C)c1S(=O)(=O)c1ccccc1C	-11	54*	30	28	34	16
O=c1[nH]c(=O)c2cc([N+](=O)[O-])cc([N+](=O)[O-])c2[nH]1	-4	-14	-14	-7	52*	5
FC(F)(F)c1ccccc1CN1CCN(C2CCCCCC2)CC1	20*	-30	3	-15	10	8
COc1ccc(C(=O)C2CCCN(Cc3cccn3-c3ccccn3)C2)c(OC)c1 (centres undefined)	14	-18	2	-7	16	11
O=C(CSc1ncnc2c1cnn2-c1ccccc1)Nc1ccccc1	-10	-4	46	5	11	40*
O=S1(=O)N[C@H](Cc2ccccc2)COc2cc(Br)ccc21	·	·	-25	·	·	-1
C(=N\n1cnnc1)/c1ccc(OCc2ccccc2)cc1	0	-7	27	1	6	13
C[C@@H]1COc2cccc(NC3CC3)c2S(=O)(=O)N1	·	·	0	·	·	0
COc1cccc2c3c(c(C)nc12)CCN3c1ccccc1	1	-11	-20	8	64*	8
C/C(=N\Nc1ccc(S(N)(=O)=O)cc1[N+](=O)[O-])c1ccccc1O	-7	-1	-15	-13	22	5
CC1(O)CC(C)(C)C(C#N)C(=O)N1 (centres undefined)	·	·	-6	·	·	2
CC(=O)c1cccc(NC(=O)c2ccc(-c3c(C)noc3C)c3ccoc23)c1	·	·	64*	·	·	11
O=C(CN1C2CCCC1CC(NC(=O)c1ccco1)C2)Nc1ccccc1C(F)(F)F (centres undefined)	-2	-3	5	-4	51*	4
COc1ccc(CCN(C)C(=S)NC(=O)c2ccc(F)cc2Cl)cc1OC	3	-19	-3	-19	6	1
Cc1ccc(S(=O)(=O)N(C)CC(=O)N(C)Cc2cccs2)cc1	·	·	2	·	·	0
Cc1cc(Cl)ccc1OCC(=O)NNC(=O)c1cccs1	-13	-16	-12	-21	-3	0
CC(=O)n1cc([C@H]2C=C(C(=O)N3CCN(Cc4ccc5c(c4)OCO5)CC3)O[C@@H](OCc3ccc(CO)cc3)C2)c2ccccc21	-8	1	67*	-11	32	16
COc1ccc(O)c(C(=O)CC(=O)c2ccccc2)c1	13	-21	·	-12	23	·
Cc1cccc(NC(=O)c2ccc([N+](=O)[O-])s2)n1	-10	-3	-6	12	36*	1
CCN(CC(=O)Nc1ccc(NC(C)=O)cc1)C(=O)/C=C/c1ccccc1	·	-11	-9	-5	11	1
c1ccc(COn2nnc3ccccc32)c(COn2nnc3ccccc32)c1	-3	20	55*	2	44	8
SMILES	GPR7 antagonist	OX1R antag-1	TAAR1 antag	CHO parental Ca	OX1R antag-2	TAAR1 ag
Cc1ccc(NC(=O)CCNS(=O)(=O)c2ccc(Br)cc2)cc1S(=O)(=O)N1CCOCC1	·	-38	-12	-20	12	3
COc1cc(OC)c(C(=O)O/N=C(\N)c2cccc(C)c2)cc1OC	-13	-14	0	-26	36*	0
O=C(Cc1cccs1)Nc1nnc(CCc2ccccc2)s1	14*	-23	-9	-12	-1	10
O=C(Nc1ccc(Cl)cc1)C1CCCCN1S(=O)(=O)c1ccccc1 (centres undefined)	·	20	-4	6	28*	3
O=[N+]([O-])c1cccc(Nc2c([N+](=O)[O-])ccc3nonc23)c1	-11	-10	-17	-4	-9	2
C1=C(c2ccccc2)CCN(c2ncnc3nc[nH]c23)C1	1	-16	14	0	50*	2
C[C@@H]1Cc2[nH][nH]c(=O)c2[C@H](C)O1	·	·	1	·	·	1
c1ccc(CCNc2ncnc3ccccc23)cc1	19	2	29	32*	40	16
O[C@@H](Cc1ccccc1)[C@@H](/C=C/c1ccccc1)N(Cc1ccccc1)Cc1ccccc1	·	·	0	·	·	-1
NC(=O)c1ccc(Nc2nc(C(N)COCc3ccccc3)cs2)cc1 (centres undefined)	·	·	0	·	·	2
CC(=O)c1cc(N2CCOCC2)ccc1[N+](=O)[O-]	6	·	-6	·	·	0
O=[N+]([O-])c1ccc(N=Nc2c(Cl)cc(O)cc2Cl)cc1	62*	39*	59*	67*	58*	3
CCOC(=O)C1CCN(C(=O)COC(=O)CSc2ccc(C(N)=O)cc2[N+](=O)[O-])CC1	-10	-11	-1	-5	55*	0
O=[N+]([O-])c1cccc(N=NN(CCO)c2cccc([N+](=O)[O-])c2)c1	5	-8	51*	10	57	8
Cc1nc2c(OCc3cc(Cl)cc(Cl)c3)cccn2c1N(C)C(=O)CCC1CCCC1	·	·	32	·	·	-1
Cc1ccccc1S(=O)(=O)Cc1ccc(C(=O)N2CCN(c3ncccn3)CC2)o1	-4	-2	15	-14	29	14
